Reference: ChEMBL document CHEMBL4715925, “Sulfamoylbenzamide-based Capsid Assembly Modulators for Selective Inhibition of Hepatitis B Viral Replication” (ACS Med Chem Lett, 2021)

Assays:
[1] = Cytotoxicity against human HepG2 2.2.15 cells assessed as reduction in cell viability incubated for 5 days by MTT assay; assay type: cell-based; details: time 5 day
Summary of the method: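 HepG2.2.15 cells were incubated with compound, then cell viability was measured. Mean ± SD of three independent experiments.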

[2] = system: Hepatitis B virus; experiment: Antiviral activity against Hepatitis B genotype D virus infected in HepG2 2.2.15 cells assessed as inhibition of viral DNA incubated for 5 days by qPCR analysis; assay type: functional, cell-based; details: HepG2 2.2.15, 120 h
Summary of the method: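 HepG2.2.15 cells were incubated with compound for 5 days. HBV DNA was then purified from the culture supernatant and quantified by real-time PCR.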

[3] = Selectivity index, ratio of CC50 for human […] cells to EC50 for Hepatitis B virus; assay type: toxicity; details: read-out: Ratio CC50/EC50

Row | SMILES | EC50 [2] [µM] | CC50 at 120 h [1] [µM] | selectivity ratio [3]
1 | Nc1cc(F)c(S(=O)(=O)N2CCC(O)CC2)cc1C(=O)Nc1ccc(C(F)(F)F)c(F)c1 | > 3.3 | 5.9 | 
2 | Nc1cc(F)c(S(=O)(=O)N2CCC(O)CC2)cc1C(=O)Nc1ccc(F)c(C(F)(F)F)c1 | 2.18 | 47.3 | 21.7
3 | Nc1cc(F)c(S(=O)(=O)N2CCC(O)CC2)cc1C(=O)Nc1ccc(F)cc1 | 0.57 | 45.8 | 80.4

Second part, led by results:

Row | EC50 [2] [µM] | SMILES | CC50 at 120 h [1] [µM] | selectivity ratio [3]
4 | 2.07 | Nc1cc(F)c(S(=O)(=O)N2CCC(O)CC2)cc1C(=O)Nc1ccc(Cl)c(Cl)c1 | 20.4 | 9.9
5 | 1.08 | N#Cc1cc(NC(=O)c2cc(S(=O)(=O)N3CCC(O)CC3)c(F)cc2N)ccc1F | > 900 | > 833
6 | 2.18 | Nc1cc(F)c(S(=O)(=O)N2CCC(O)CC2)cc1C(=O)Nc1ccc(Cl)c(F)c1 | 20.3 | 9.3
7 | > 3.3 | Nc1cc(F)c(S(=O)(=O)N2CCC(O)CC2)cc1C(=O)Nc1ccc(C(F)(F)F)c(Cl)c1 | 8.7 | 
8 | 0.83 | Nc1cc(F)c(S(=O)(=O)N2CCC(O)CC2)cc1C(=O)Nc1ccc(F)c(Cl)c1 | 18.5 | 22.3
